How the values were obtained:
Assay type in all cases: cell-based
[1] = system: Candida albicans MTCC 227; assay: Agar well diffusion, antifungal; details: Candida albicans, MTCC227, 18 h, read-out: Zone of inhibition Candida albicans
Procedure, shortened: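 Fungal strains kept like the bacteria (Mueller–Hinton media) but at 30 °C. Agar well diffusion per CLSI (2012): inoculum spread over the agar, 6–8 mm wells punched, and 20–100 μL test compound added per well. Plates incubated at 30 °C and zone of inhibition diameter read in mm.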

[2] = system: SKBR-3 (human breast cancer cell line); assay: MTT cytotoxicity assay, SKBR-3; details: SK-BR-3, 48 h, read-out: IC50 SKBR-3
Procedure, shortened: (§1)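 ATCC cells grown in DMEM with 10% FBS, 2 mM L-glutamine and 100 μg/mL penicillin–streptomycin at 37 °C, 5% CO2. Medium refreshed, 10 μL of 12 mM MTT stock added, then 4 h in the dark at 37 °C. Formazan dissolved in DMSO and read at 570 nm against media-only blanks. Three independent experiments; IC50 by linear regression.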

[3] = system: Staphylococcus aureus MTCC 96; assay: Agar well diffusion, antibacterial; details: 1 mg/mL, 18 hrs
Procedure, shortened: (§2)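 Agar well diffusion per CLSI (2012). Bacteria grown on Mueller–Hinton agar and kept in Mueller–Hinton broth at 37 °C for 24 h. Inoculum spread evenly over the agar, 6–8 mm wells punched, and each well loaded with 20–100 μL test compound. Plates incubated at 37 °C and zones of inhibition measured in mm.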

[4] = system: Klebsiella pneumoniae MTCC 109; assay: Agar well diffusion, antibacterial; details: 1 mg/mL, 18 hrs
Procedure, shortened: as §2

[5] = system: Bacillus subtilis MTCC 121; assay: Agar well diffusion, antibacterial; details: 1 mg/mL, 18 hrs
Procedure, shortened: as §2

[6] = system: DU145 (human prostate cell line); assay: MTT cytotoxicity assay, DU145; details: DU-145, 48 h, read-out: IC50 DU145
Procedure, shortened: as §1

[7] = system: Escherichia coli MTCC 730; assay: Agar well diffusion, antibacterial; details: 1 mg/mL, 18 hrs
Procedure, shortened: as §2

[8] = system: HepG2 (Human hematoma cell line); assay: MTT cytotoxicity assay, HEPG2; details: HepG2, 48 h, read-out: IC50 HEPG2
Procedure, shortened: as §1

[9] = system: HEK-293 (human embryonic kidney cell line); assay: MTT cytotoxicity assay, HEK-293; details: HEK293, 48 h, read-out: IC50 HEK-293
[10] = system: erythrocytes (heparinized human blood); assay: Erythrocyte osmotic fragility; details: 1 μL of 10 mg mL^−1 stock, 37 °C, 30 min

O=C/C=C/c1ccccc1 [Compound 1, (E)-3-phenylprop-2-enal, reference compound]
zone of inhibition at 1000 µg/mL [1]: 11 mm
IC50 [2]: 13.9 ± 1.6 µM
Zone of inhibition Staphylococcus aureus [3]: 7–8 mm
Zone of inhibition Klebsiella pneumoniae [4]: 7–8 mm
Zone of inhibition Bacillus subtilis [5]: 7–8 mm
IC50 [6]: 22.4 ± 1.6 µM
Zone of inhibition Escherichia coli [7]: 7–8 mm
IC50 [8]: 21.8 ± 1 µM
IC50 [9]: 20.6 ± 1 µM

O=C(/C=C/C=C/c1ccccc1)c1ccccc1O [Compound 3, (2E,4E)-1-(2-hydroxyphenyl)-5-phenylpenta-2,4-dien-1-one]
IC50 [2]: 20.8 ± 4.1 µM
IC50 [6]: 83.5 ± 7.3 µM
IC50 [8]: 40.1 ± 2 µM
IC50 [9]: 67.4 ± 9.1 µM

O=C(/C=C/C=C/c1ccccc1)c1ccccc1OCc1cccc(Cl)c1 [Compound 5a, (2E,4E)-1-(2-((3-Chlorobenzyl)oxy)phenyl)-5-phenylpenta-2,4-dien-1-one]
IC50 [2]: 20.8 ± 1.7 µM
IC50 [6]: 45.2 ± 2.1 µM
IC50 [8]: 40.3 ± 2.9 µM
IC50 [9]: 30.1 ± 8.3 µM

O=C(/C=C/C=C/c1ccccc1)c1ccccc1OCc1ccc(Cl)c(Cl)c1 [Compound 5b, (2E,4E)-1-(2-((3,4-dichlorobenzyl)oxy)phenyl)-5-phenylpenta-2,4-dien-1-one]
IC50 [2]: 22.4 ± 2.4 µM
IC50 [6]: 17.9 ± 3.4 µM
MEF50 (Mean Erythrocyte Fragility; concentration of PBS at which 50% of erythrocytes undergo hemolysis) [10]: 0.538
IC50 [8]: 9.19 ± 0.6 µM
IC50 [9]: 20.4 ± 1.6 µM

O=C(/C=C/C=C/c1ccccc1)c1ccccc1OCc1ccc(Cl)cc1 [Compound 5c, (2E,4E)-1-(2-((4-Chlorobenzyl)oxy)phenyl)-5-phenylpenta-2,4-dien-1-one]
IC50 [2]: 30.7 ± 2 µM
IC50 [6]: 47.1 ± 4.5 µM
IC50 [8]: 40.17 ± 0.2 µM
IC50 [9]: 22.3 ± 1.2 µM

O=C(/C=C/C=C/c1ccccc1)c1ccccc1OCc1ccccc1Cl [Compound 5d, (2E,4E)-1-(2-((2-Chlorobenzyl)oxy)phenyl)-5-phenylpenta-2,4-dien-1-one]
IC50 [2]: 75.9 ± 4.8 µM
IC50 [6]: 46.1 ± 1.1 µM
IC50 [8]: 41.4 ± 3.9 µM
IC50 [9]: 203 ± 5.3 µM

O=C(/C=C/C=C/c1ccccc1)c1ccccc1OCc1ccc(F)cc1 [Compound 5e, (2E,4E)-1-(2-((4-Fluorobenzyl)oxy)phenyl)-5-phenylpenta-2,4-dien-1-one]
IC50 [2]: 56.1 ± 1.8 µM
IC50 [6]: 278.6 ± 1.7 µM
IC50 [8]: 282 ± 5.7 µM
IC50 [9]: 49.8 ± 2.8 µM

O=C(/C=C/C=C/c1ccccc1)c1ccccc1OCc1ccc(Br)cc1 [Compound 5g, (2E,4E)-1-(2-((4-Bromobenzyl)oxy)phenyl)-5-phenylpenta-2,4-dien-1-one]
IC50 [2]: 15.7 ± 2.8 µM
IC50 [6]: 16.9 ± 2.3 µM
IC50 [8]: 25.8 ± 1.6 µM
IC50 [9]: 27.6 ± 4.2 µM

Source: paper PMC12394810 (RSC Advances, 2025)
